This passage reports Activity results from ChEMBL document CHEMBL4673384, “Studying Histone Deacetylase Inhibition and Apoptosis Induction of Psammaplin A Monomers with Modified Thiol Group” (ACS Med Chem Lett, 2021).

The nature of series [1]: Toxicity in mouse LL/2 cells inoculated C57BL/6J mouse assessed as effect on body weight by measuring end body weight at 100 mg/kg, ip administered for 12 days and measured for every 2 days (reference value: 17.8 +/- 0.7 g). In kind it is organism-based. The note with it: in vivo, 288 h, time 12 day.
The test system of series [2] is HL-60. Put plainly: Induction of apoptosis in human HL-60 cells assessed as cleavage of PARP at 0.5 to 2 uM after 24 hrs Western blot analysis. In kind it is functional, cell-based. The note with it: dose 0.5-2 µM. In a few lines:
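HL-60 cells were treated for 24 h at the indicated concentrations, then analysed by Western blot. Blots were probed for cleavage of PARP and caspase-3, -8 and -9. Ac-H3, Ac-α-tubulin and β-actin were also detected, with β-actin as the loading reference.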
On the technique in general: Immunoblotting shows a protein as a band on a membrane.

Series [3] deals with HL-60. The series is described as follows: Induction of apoptosis in human HL-60 cells assessed as early apoptotic cells at 1 uM incubated for 24 hrs by propidium iodide and annexin-V FITC staining based FACS analysis (reference value: 2.8 %). It counts as functional. On the technique in general: Flow cytometry measures light scatter and fluorescence of single cells or particles in a stream.

Series [4] has as its system HL-60. Put plainly: Induction of apoptosis in human HL-60 cells assessed as early apoptotic cells at 1 uM incubated for 24 hrs by propidium iodide and annexin-V FITC staining based FACS analysis (reference value: 2.9 %). It counts as functional.

Structures are written as SMILES. The source made the active and inactive calls. The calls are words filed in the database; no cut-off is given here.

On to `O=C(NCCS)/C(Cc1ccc(O)c(Br)c1)=N/O`, for which the Activity in series [1] was 16.9 g. `O=C(CCNC(=O)/C(Cc1ccc(O)c(Br)c1)=N/O)NO`: the result in series [2] was Active. For the same compound, the Activity in series [3] is on record as 7.1%.

On to `O=C(NCCSSCCNC(=O)/C(Cc1ccc(O)c(Br)c1)=N/O)/C(Cc1ccc(O)c(Br)c1)=N/O` [PSAMMAPLIN A], for which the Activity in series [4] came out at 2.6%.
